Experimental data pooled from the literature.
Protocols differ between the studies behind these lines.
Observed: microbial growth

For CC(C)Oc1c(NC(=O)c2ccc(NC(=O)[C@H](CC(N)=O)NC(=O)c3ccc(NC(=O)c4ccc(C#N)cc4)cc3)cc2)ccc(C(=O)Nc2ccc(C(=O)O)cc2)c1O, the MIC was 0.25 µg/mL (Proteus vulgaris; DSM2140).
CCCCCCC/C=C/C(=O)N1C(=O)/C(=C(/C)O)C(=O)C1Cc1ccc(OC(C)(C)C)cc1 (centres unmarked) gave an MIC of > 200 µg/mL (Proteus vulgaris; ATCC33420).
CCCCCCCCCCCCCCS(=O)(=O)C[C@@H]1O[C@@H](O[C@@H]2[C@@H](O)[C@H](O[C@@H]3O[C@@H](CN)[C@H](O)[C@@H](O)[C@@H]3N)[C@@H](N)C[C@H]2N)[C@@H](O)[C@H](N)[C@H]1O gave an MIC of 2 to 4 µg/mL (Listeria monocytogenes; ATCC19115).
The MIC of O=C(Cc1ccc(O)c(O)c1)NCCCCCCCC[P+](c1ccccc1)(c1ccccc1)c1ccccc1.[Br-] is reported as > 32 µg/mL (Cryptococcus neoformans; broth dilution; ATCC208821; 24 h).
CCCCCCC/C=C/C(=O)N1C(=O)/C(=C(\O)c2ccc(O)cc2)C(=O)C1CC(C)C (centres unmarked) gave an MIC of > 200 µg/mL (Proteus vulgaris; ATCC33420).
For CN1CCN(CC(O)(Cn2cncn2)c2ccc(F)cc2F)CC1 (centres unmarked), the MIC was 31.3 µg/mL (Nakaseomyces glabratus; broth dilution; ATCC2001; 48 h).
CC(C)Oc1c(NC(=O)c2ccc(NC(=O)[C@H](CC(N)=O)NC(=O)c3ccc(NC(=O)c4ccc(C#N)cn4)cc3)cc2)ccc(C(=O)Nc2ccc(C(=O)O)cc2)c1O gave an MIC of 0.06 µg/mL (Proteus vulgaris; DSM2140).
CCCCCCC/C=C/C(=O)N1CC(=O)/C(=C(\C)O)C1=O has an MIC of > 200 µg/mL (Proteus vulgaris; ATCC33420).
O=C(CCCCCCCC[P+](c1ccccc1)(c1ccccc1)c1ccccc1)Nc1ccc(O)c(O)c1.[Br-] has an MIC of > 32 µg/mL (Cryptococcus neoformans; broth dilution; ATCC208821; 24 h).
With NC[C@H]1O[C@H](O[C@H]2[C@H](O)[C@@H](O[C@H]3O[C@H](CO)[C@@H](O)[C@H](N)[C@H]3O)[C@H](N)C[C@@H]2N)[C@H](O)[C@@H](O)[C@@H]1O the MIC was > 128 µg/mL (Listeria monocytogenes; ATCC19115).
For C/C(O)=C1\C(=O)C(CC(C)C)N(C(=O)CCCCCc2ccccc2)C1=O (centres unmarked), the MIC was > 200 µg/mL (Proteus vulgaris; ATCC33420).
The MIC of CC(C)Oc1c(-n2cc(-c3ccc(NC(=O)C(CC(N)=O)NC(=O)c4ccc(NC(=O)c5ccc(C#N)cc5)cc4)cc3)nn2)ccc(C(=O)Nc2ccc(C(=O)O)cc2)c1O (centres unmarked) is reported as 2 µg/mL (Proteus vulgaris; DSM2140).
The MIC of O=C(CCCCCCCCCC[P+](c1ccccc1)(c1ccccc1)c1ccccc1)Nc1cc(O)c(O)c(O)c1.[Br-] is reported as 4 µg/mL (Cryptococcus neoformans; broth dilution; ATCC208821; 24 h).
CC(C)Oc1c(NC(=O)c2ccc(NC(=O)[C@H](CC(N)=O)NC(=O)c3ccc(NC(=O)c4ccc(C#N)s4)cc3)cc2)ccc(C(=O)Nc2ccc(C(=O)O)cc2)c1O has an MIC of 0.06 µg/mL (Proteus vulgaris; DSM2140).
CCCCC(=O)N1C(=O)/C(=C(/C)O)C(=O)C1CC(C)C (centres unmarked) gave an MIC of > 200 µg/mL (Proteus vulgaris; ATCC33420).
The MIC of O=C(CCCCCC[P+](c1ccccc1)(c1ccccc1)c1ccccc1)Nc1cc(O)c(O)c(O)c1.[Br-] is reported as 32 µg/mL (Cryptococcus neoformans; broth dilution; ATCC208821; 24 h).
For O=C(O)c1cn(C2CC2)c2cc(N3CCNCC3)c(F)cc2c1=O, the MIC was ≤ 0.03 µg/mL (Proteus vulgaris; DSM2140).
C[C@@H]1[C@H](O)[C@@H](C)/C=C/C=C/C=C/C=C/C=C/C=C/C=C/[C@H](O[C@@H]2O[C@H](C)[C@@H](O)[C@H](N)[C@@H]2O)C[C@@H]2O[C@](O)(C[C@@H](O)C[C@@H](O)[C@H](O)CC[C@@H](O)C[C@@H](O)CC(=O)O[C@H]1C)C[C@H](O)[C@H]2C(=O)O gave an MIC of 1.25 µg/mL (Cryptococcus neoformans; ATCC90113).
With O=C(Nc1ccc2c(c1)OC(F)(F)O2)Nc1ccc(Cl)c(C(F)(F)F)c1 the MIC was 0.3 µM (Listeria monocytogenes).
CCCCCCC/C=C/C(=O)N1C(=O)/C(=C(/C)O)C(=O)C1CCC(=O)O (centres unmarked) gave an MIC of > 200 µg/mL (Proteus vulgaris; ATCC33420).
